Assay results from ChEMBL document CHEMBL4138201, “Synthesis and biological evaluation of sulfur-containing shikonin oxime derivatives as potential antineoplastic agents” (Eur J Med Chem, 2018).
pIC50: −log10 of the molar value. Active and inactive are the calls of the source. The rule behind the calls is not given here.

Columns and labels:
[1] = Induction of NO release in phosphate buffer at pH 7.4 at 0.1 mM measured after 1 hr in presence of N-acetylcysteine by Griess assay; assay type: functional
How it was run: (§1)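 Percentage of NO released in vitro measured by Griess assay against a standard curve. Incubation in 0.5 mM N-acetylcysteine, read hourly from 1 to 6 h.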

[2] = Cytotoxicity against human HSF cells after 48 hrs by MTT assay; assay type: cell-based
How it was run: (§2)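 MTT colorimetric assay. Shikonin and 5-fluorouracil served as reference agents. IC₅₀ obtained by linear regression of each compound's concentration–response curve.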

[3] = Induction of NO release in phosphate buffer at pH 7.4 at 0.1 mM measured after 3 hrs in presence of N-acetylcysteine by Griess assay; assay type: functional; how it was run: as §1
[4] = Induction of NO release in phosphate buffer at pH 7.4 at 0.1 mM measured after 4 hrs in presence of N-acetylcysteine by Griess assay; assay type: functional; how it was run: as §1
MGC-803 = assay: Cytotoxicity against human MGC803 cells after 48 hrs by MTT assay; assay type: functional, cell-based; conditions: MGC-803, 48 h; how it was run: as §2
MCF7 = assay: Cytotoxicity against human MCF7 cells after 48 hrs by MTT assay; assay type: functional, cell-based; conditions: MCF7, 48 h; how it was run: as §2
[5] = Induction of NO release in phosphate buffer at pH 7.4 at 0.1 mM measured after 2 hrs in presence of N-acetylcysteine by Griess assay; assay type: functional; how it was run: as §1
Bel-7402 = assay: Cytotoxicity against human Bel7402 cells after 48 hrs by MTT assay; assay type: functional, cell-based; conditions: Bel-7402, 48 h; how it was run: as §2
[6] = Induction of NO release in phosphate buffer at pH 7.4 at 0.1 mM measured after 5 hrs in presence of N-acetylcysteine by Griess assay; assay type: functional; how it was run: as §1
HCT-15 [7] = assay: Cytotoxicity against human HCT15 cells after 48 hrs by MTT assay; assay type: functional, cell-based; conditions: HCT-15, 48 h; how it was run: as §2
[8] = Induction of NO release in phosphate buffer at pH 7.4 at 0.1 mM measured after 6 hrs in presence of N-acetylcysteine by Griess assay; assay type: functional; how it was run: as §1
HCT-15 [9] = assay: Cell cycle arrest in human HCT15 cells assessed assessed as accumulation at S phase at 0.5 to 1.0 uM after 24 hrs by propidium iodide staining-based flow cytometric method; assay type: functional; conditions: in the assay text read “accumulation at G1 phase” for “accumulation at S phase”
How it was run: (§3)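 HCT-15 cells seeded in 6-well plates, exposed to 0, 0.5 or 1.0 µM for 24 h, then harvested and stained with propidium iodide. DNA content read by flow cytometry and G1, S and G2/M fractions calculated. Comparison with untreated control by Student's t-test.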

HCT-15 [10] = assay: Induction of apoptosis in human HCT15 cells assessed as necrotic cells at 1 uM after 24 hrs by Annexin-V-FITC/propidium iodide staining based flow cytometry (reference value: 0.005%); assay type: functional
HCT-15 [11] = assay: Induction of apoptosis in human HCT15 cells assessed as late apoptotic cells at 2 uM after 24 hrs by Annexin-V-FITC/propidium iodide staining based flow cytometry (reference value: 6.59%); assay type: functional
HCT-15 [12] = assay: Induction of apoptosis in human HCT15 cells assessed as necrotic cells at 2 uM after 24 hrs by Annexin-V-FITC/propidium iodide staining based flow cytometry (reference value: 0.005%); assay type: functional
HCT-15 [13] = assay: Induction of apoptosis in human HCT15 cells assessed as early apoptotic cells at 2 uM after 24 hrs by Annexin-V-FITC/propidium iodide staining based flow cytometry (reference value: 2.97%); assay type: functional
HCT-15 [14] = assay: Induction of apoptosis in human HCT15 cells assessed as viable cells at 2 uM after 24 hrs by Annexin-V-FITC/propidium iodide staining based flow cytometry (reference value: 90.4%); assay type: functional; conditions: HCT-15, 24 h, read-out: Activity
HCT-15 [15] = assay: Induction of apoptosis in human HCT15 cells assessed as viable cells at 0.5 uM after 24 hrs by Annexin-V-FITC/propidium iodide staining based flow cytometry (reference value: 90.4%); assay type: functional; conditions: HCT-15, 24 h, read-out: Activity
HCT-15 [16] = assay: Cell cycle arrest in human HCT15 cells assessed assessed as accumulation at G1 phase at 0.5 uM after 24 hrs by propidium iodide staining-based flow cytometric method (reference value: 36.7%); assay type: functional; how it was run: as §3
HCT-15 [17] = assay: Cell cycle arrest in human HCT15 cells assessed assessed as accumulation at G1 phase at 1.0 uM after 24 hrs by propidium iodide staining-based flow cytometric method (reference value: 36.7%); assay type: functional; how it was run: as §3
HCT-15 [18] = assay: Induction of apoptosis in human HCT15 cells assessed as nuclear fragmentation up to 1.0 uM after 24 hrs by Hoechst 33342 staining-based fluorescence microscopic method; assay type: functional, cell-based
How it was run: (§4)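 HCT-15 cells incubated 24 h at 0, 0.5 or 1.0 µM, then stained with Hoechst 33342. Nuclei examined by fluorescence for fragmentation, chromatin condensation and staining intensity.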

HCT-15 [19] = assay: Induction of apoptosis in human HCT15 cells assessed as increase in Bax protein expression up to 2 uM after 24 hrs by Western blot analysis; assay type: functional, cell-based
How it was run: (§5)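 Protein extracted from HCT-15 cells after 24 h at 0, 0.5, 1.0 or 2.0 µM. Bcl-2, Bax and cleaved caspase-3 and -9 immunoblotted, band ratios quantified by densitometry. Student's t-test used.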

HCT-15 [20] = assay: Induction of apoptosis in human HCT15 cells assessed as chromatin condensation up to 1.0 uM after 24 hrs by Hoechst 33342 staining-based fluorescence microscopic method; assay type: functional, cell-based; how it was run: as §4
HCT-15 [21] = assay: Induction of apoptosis in human HCT15 cells assessed as increase in cleaved caspase-3 levels after 24 hrs by Western blot analysis; assay type: functional, cell-based; how it was run: as §5
HCT-15 [22] = assay: Cell cycle arrest in human HCT15 cells assessed assessed as accumulation at G2/M phase at 0.5 to 1.0 uM after 24 hrs by propidium iodide staining-based flow cytometric method; assay type: functional; conditions: in the assay text read “accumulation at G1 phase” for “accumulation at G2/M phase”; how it was run: as §3
HCT-15 [23] = assay: Induction of apoptosis in human HCT15 cells assessed as necrotic cells at 0.5 uM after 24 hrs by Annexin-V-FITC/propidium iodide staining based flow cytometry (reference value: 0.005%); assay type: functional
HCT-15 [24] = assay: Induction of apoptosis in human HCT15 cells assessed as late apoptotic cells at 1 uM after 24 hrs by Annexin-V-FITC/propidium iodide staining based flow cytometry (reference value: 6.59%); assay type: functional
HCT-15 [25] = assay: Induction of apoptosis in human HCT15 cells assessed as early apoptotic cells at 0.5 uM after 24 hrs by Annexin-V-FITC/propidium iodide staining based flow cytometry (reference value: 2.97%); assay type: functional
HCT-15 [26] = assay: Induction of apoptosis in human HCT15 cells assessed as late apoptotic cells at 0.5 uM after 24 hrs by Annexin-V-FITC/propidium iodide staining based flow cytometry (reference value: 6.59%); assay type: functional
HCT-15 [27] = assay: Induction of apoptosis in human HCT15 cells assessed as downregulation of Bcl2 expression at 2 uM after 24 hrs by Western blot analysis; assay type: functional, cell-based; how it was run: as §5
HCT-15 [28] = assay: Induction of apoptosis in human HCT15 cells assessed as increase in cleaved caspase-9 levels after 24 hrs by Western blot analysis; assay type: functional, cell-based; how it was run: as §5
HCT-15 [29] = assay: Induction of apoptosis in human HCT15 cells assessed as viable cells at 1 uM after 24 hrs by Annexin-V-FITC/propidium iodide staining based flow cytometry (reference value: 90.4%); assay type: functional; conditions: HCT-15, 24 h, read-out: Activity
HCT-15 [30] = assay: Induction of apoptosis in human HCT15 cells assessed as early apoptotic cells at 1 uM after 24 hrs by Annexin-V-FITC/propidium iodide staining based flow cytometry (reference value: 2.97%); assay type: functional
HCT-15 [31] = assay: Induction of apoptosis in human HCT15 cells after 24 hrs by Annexin-V-FITC/propidium iodide staining based flow cytometry; assay type: functional, cell-based

SMILES: COc1ccc(C(=O)SC(CC=C(C)C)c2cc(OC)c3c(c2OC)/C(=N/O)C=C/C3=N\O)cc1OC (configuration not stated)
- Activity [1]: 0.041%
- pIC50 [2]: < 4.30
- Activity [3]: 0.063%
- Activity [4]: 0.079%
- pIC50 (MGC-803): 5.93
- pIC50 (MCF7): 4.83
- Activity [5]: 0.05%
- pIC50 (Bel-7402): 6.18
- Activity [6]: 0.073%
- pIC50 (HCT-15 [7]): 6.41
- Activity [8]: 0.065%

SMILES: COc1ccc(C(=O)SC(CC=C(C)C)c2cc(OC)c3c(c2OC)/C(=N/O)C=C/C3=N\O)cc1 (configuration not stated)
- Activity [1]: 0.038%
- pIC50 [2]: < 4.30
- Activity [3]: 0.058%
- Activity [4]: 0.064%
- pIC50 (MGC-803): 6.03
- pIC50 (MCF7): 4.77
- Activity [5]: 0.045%
- pIC50 (Bel-7402): 5.96
- Activity [6]: 0.059%
- pIC50 (HCT-15 [7]): 6.21
- Activity [8]: 0.053%

SMILES: COc1cc(C(=O)SC(CC=C(C)C)c2cc(OC)c3c(c2OC)/C(=N/O)C=C/C3=N\O)cc(OC)c1OC (configuration not stated)
- Activity (HCT-15 [9]): Active
- Activity (HCT-15 [10]): 0.021%
- Activity [1]: 0.049%
- pIC50 [2]: < 4.30
- Activity (HCT-15 [11]): 57.3%
- Activity (HCT-15 [12]): 0.088%
- Activity [3]: 0.076%
- Activity (HCT-15 [13]): 20.1%
- viability at 2 µM (HCT-15 [14]): 22.4%
- viability at 0.5 µM (HCT-15 [15]): 86%
- Activity [4]: 0.091%
- pIC50 (MGC-803): 6.07
- Activity (HCT-15 [16]): 44.1%
- Activity (HCT-15 [17]): 49.9%
- Activity (HCT-15 [18]): Active
- pIC50 (MCF7): 5.03
- Activity (HCT-15 [19]): Active
- Activity (HCT-15 [20]): Active
- Activity (HCT-15 [21]): Dose-dependent effect
- Activity (HCT-15 [22]): Active
- Activity (HCT-15 [23]): 0.018%
- Activity [5]: 0.063%
- Activity (HCT-15 [24]): 23.7%
- Activity (HCT-15 [25]): 4.56%
- pIC50 (Bel-7402): 6.35
- Activity (HCT-15 [26]): 9.43%
- Activity (HCT-15 [27]): Active
- Activity (HCT-15 [28]): Dose-dependent effect
- viability at 1 µM (HCT-15 [29]): 58%
- Activity [6]: 0.084%
- pIC50 (HCT-15 [7]): 6.57
- Activity (HCT-15 [30]): 18.3%
- Activity [8]: 0.079%
- Activity (HCT-15 [31]): Dose-dependent effect

SMILES: COc1cc(C(CC=C(C)C)SCCC(C)C)c(OC)c2c1/C(=N/O)C=C/C2=N\O (configuration not stated)
- Activity [1]: 0.023%
- pIC50 [2]: < 4.30
- Activity [3]: 0.033%
- Activity [4]: 0.038%
- pIC50 (MGC-803): 5.47
- pIC50 (MCF7): 4.57
- Activity [5]: 0.027%
- pIC50 (Bel-7402): 5.27
- Activity [6]: 0.029%
- pIC50 (HCT-15 [7]): 5.94
- Activity [8]: 0.024%
